Values joined by “and” are separate entries in the source; they are usually repeats but may differ in a detail not shown here. Equal entries are not always repeated. Where two headings read alike, the source gives them in different places.
Legend:
DENV-2 [1] = details: read-out: IC50 DENV-2; cited from earlier work
ZIKV [2] = details: read-out: IC50 ZIKV; cited from earlier work
[3] = Cytotoxicity, CellTiter-Glo 2.0 luminescent cell viability assay; format: cell-based; details: human, Huh7 cells
[4] = molecular target: D2pol: polymerase domain of dengue 2 virus (Dengue virus type 2, UniProt P14340); test: In vitro polymerase assay; format: biochemical; details: read-out: IC50 D2pol; polymerase activity
[5] = molecular target: D2 NS5: full length DENV protein (Dengue virus type 2, UniProt P14340); test: In vitro polymerase assay; format: biochemical, dengue 2 virus; details: read-out: IC50 D2 NS5, polymerase activity
[6] = molecular target: ZIKV NS5: full length ZIKV protein (Zika virus, UniProt A0A024B7W1); test: In vitro polymerase assay; format: biochemical; details: read-out: IC50 ZIKV NS5, polymerase activity
Chain of ZIKV NS5: full length ZIKV protein (A0A024B7W1 2521-3423 limits assumed): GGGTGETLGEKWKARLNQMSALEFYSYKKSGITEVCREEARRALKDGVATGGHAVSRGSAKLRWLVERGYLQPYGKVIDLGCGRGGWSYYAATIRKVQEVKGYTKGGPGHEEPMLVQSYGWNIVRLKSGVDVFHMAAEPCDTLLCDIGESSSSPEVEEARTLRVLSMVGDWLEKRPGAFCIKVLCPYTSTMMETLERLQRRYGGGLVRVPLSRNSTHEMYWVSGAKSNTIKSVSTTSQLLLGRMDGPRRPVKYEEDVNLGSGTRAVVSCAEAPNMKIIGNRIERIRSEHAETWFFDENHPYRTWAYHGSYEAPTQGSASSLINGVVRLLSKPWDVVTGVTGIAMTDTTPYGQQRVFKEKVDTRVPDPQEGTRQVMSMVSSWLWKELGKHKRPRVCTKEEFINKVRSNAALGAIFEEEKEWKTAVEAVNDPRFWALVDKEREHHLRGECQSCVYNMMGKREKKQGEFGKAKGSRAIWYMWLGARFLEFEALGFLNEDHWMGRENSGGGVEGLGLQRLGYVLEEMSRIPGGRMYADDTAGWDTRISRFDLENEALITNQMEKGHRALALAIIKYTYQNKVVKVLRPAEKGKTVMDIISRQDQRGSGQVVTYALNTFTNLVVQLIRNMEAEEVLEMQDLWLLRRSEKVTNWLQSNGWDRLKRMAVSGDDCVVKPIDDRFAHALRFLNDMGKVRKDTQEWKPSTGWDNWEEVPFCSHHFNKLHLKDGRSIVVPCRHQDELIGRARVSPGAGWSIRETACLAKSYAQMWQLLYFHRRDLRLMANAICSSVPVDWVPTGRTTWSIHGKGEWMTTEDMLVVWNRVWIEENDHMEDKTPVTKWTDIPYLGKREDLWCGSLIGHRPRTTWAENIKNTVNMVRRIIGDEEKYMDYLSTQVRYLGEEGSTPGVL

SARS-CoV-2 = details: SARS-CoV-2, Calu-3; literature value in parenthesis; cited from earlier work
[7] = ABTS radical decolorization assay; format: physicochemical; details: 10 μM-1 mM, 10 min; Fig. 2
Summary of the method: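 ABTS radical cation solution, diluted 1:100 in ethanol to an absorbance of 0.70 (±0.02) at 734 nm, serves as the control solution. Test compound or ascorbic acid reference, dissolved in DMSO at 10 μM, 50 μM, 0.1 mM, 0.2 mM, 0.5 mM or 1 mM, is added. A734 is read after exactly 10 min, and %scavenging = [(A0 − As)/A0] × 100, with the control run in each assay.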

[8] = Stability towards oxidative stress; format: physicochemical; details: 40 mM H2O2 in ethanol, argon atmosphere; data not shown
DENV-2 [9] = test: Plaque reduction assay; format: cell-based, Dengue virus serotype 2 (New Guinea C); details: Dengue virus, DENV2, read-out: DENV-2 IC50
[10] = test system: DENV NS3 and NS5 proteins; format: cell-based, DENV-2; details: for expression of NS5 protein: 6i 50 μM (p ≤ 0.0001 at 16 h), Sofosbuvir 100 μM (from 12 h, p ≤ 0.01); for expression of NS3 protein: 6i 50 μM (p ≤ 0.05 at 12 h), Sofosbuvir 100 μM (from 12 h, p ≤ 0.05)
PR8 H1N1 = test: Time-of-addition, In Cell Western of hemagglutinin; format: cell-based, Influenza A virus
[11] = test system: influenza A virus strains PR8 H1N1, pandemic 2009H1N1, avian Ulster H7N1; format: cell-based
DENV = test: In vitro resistance selection in Huh7 cells, NS3/NS5 population sequencing; format: cell-based, Dengue virus serotype 2 (New Guinea C)
ZIKV [12] = test: as above; format: cell-based, Zika virus (H/PF/2013)
[13] = test system: Dengue, Zika, West Nile and Influenza A viruses; test: Antiviral activity, range over the tested viruses; format: cell-based; details: read-out: IC50 (range over viruses)

Question: What does the source list for `Oc1cccc(Nc2nc(NCCOc3ccccc3)nc3[nH]cnc23)c1` [Compound 3]?
Answer: IC50 (DENV-2 [1]): 10 µM; IC50 (ZIKV [2]): 16.7 µM

Question: Which CC50 [3] does the source give for `Fc1cccc(Nc2nc(NCCOc3ccccc3)nc3[nH]cnc23)c1` [Compound 6c, N6-(3-fluorophenyl)-N2-(2-phenoxyethyl)-9H-purine-2,6-diamine] here?
Answer: > 200 µM

Question: For `O=C(O)c1cccc(Nc2nc(NCCOc3ccccc3)nc3[nH]cnc23)c1` [Compound 6m, 3-((2-((2-phenoxyethyl)amino)-9H-purin-6-yl)amino)benzoic acid], which CC50 [3] is on record?
Answer: > 200 µM

Question: With `Oc1ccc(Nc2nc(NCCOc3ccccc3)nc3[nH]cnc23)cc1O` [Compound 6j, 4-((2-((2-phenoxyethyl)amino)-9H-purin-6-yl)amino)benzene-1,2-diol] as the compound, how does the CC50 [3] read?
Answer: > 200 µM

Question: For `COC(=O)c1cccc(Nc2nc(NCCO)nc3[nH]cnc23)c1` [Compound 6e, Methyl 3-((2-((2-hydroxyethyl)amino)-9H-purin-6-yl)amino)benzoate], which CC50 [3] is on record?
Answer: > 200 µM

Question: With `Nc1ncnc2c1ncn2[C@@H]1O[C@H](COP(=O)(O)OP(=O)(O)OP(=O)(O)O)C[C@H]1O` [3'dATP] as the compound, how does the IC50 [4] read?
Answer: 270 ± 30 nM

Question: And the IC50 [5]?
Answer: 320 ± 50 nM

Question: And the IC50 [6]?
Answer: 1000 ± 200 nM

Question: For `CCC(CC)COC(=O)[C@H](C)N[P@](=O)(OC[C@H]1O[C@@](C#N)(c2ccc3c(N)ncnn23)[C@H](O)[C@@H]1O)Oc1ccccc1` [RMD], which IC50 (SARS-CoV-2) is on record?
Answer: 280 nM

Question: For `CNc1nc(Nc2cccc(C(=O)OC)c2)c2nc[nH]c2n1` [Compound 6d, Methyl 3-((2-(methylamino)-9H-purin-6 yl)amino)benzoate], which CC50 [3] is on record?
Answer: > 200 µM

Question: For `Fc1cccc(NNc2nc(NCCOc3ccccc3)nc3[nH]cnc23)c1` [Compound 10a, 6-(2-(3-fluorophenyl) hydrazinyl)-N-(2-phenoxyethyl)-9H-purin-2-amine], which “radical scavenging activity (% inhibition of the ABTS absorbance at 734 nm)” value [7] is on record?
Answer: clear concentration-dependent radical scavenging activity

Question: And the “stability towards oxidative stress” value [8]?
Answer: quickly converted into 11a

Question: Which CC50 [3] does the source give for `CNc1nc(Nc2cccc(C(F)(F)F)c2)c2nc[nH]c2n1` [Compound 6g, N2-methyl-N6-(3-(trifluoromethyl)phenyl)-9H-purine-2,6-diamine] here?
Answer: > 200 µM

Question: What does the source list for `CC(C)OC(=O)[C@H](C)N[P@](=O)(OC[C@H]1O[C@@H](n2ccc(=O)[nH]c2=O)[C@](C)(F)[C@@H]1O)Oc1ccccc1` [Sofosbuvir, reference compound]?
Answer: CC50 [3]: > 200 µM; IC50 (DENV-2 [9]): 3.8 µM; expression of NS5 protein [10]: significantly reduced; expression of NS3 protein [10]: significantly reduced

Question: For `CNc1nc(Nc2cccc(C(=O)O)c2)c2nc[nH]c2n1` [Compound 6l, 3-((2-(methylamino)-9H-purin-6-yl)amino)benzoic acid], which CC50 [3] is on record?
Answer: > 200 µM

Question: Which “radical scavenging activity (% inhibition of the ABTS absorbance at 734 nm)” value [7] does the source give for `Fc1cccc(/N=N/c2nc(NCCOc3ccccc3)nc3[nH]cnc23)c1` [Compound 11a, 6-((3-fluorophenyl)diazenyl)-N-(2-phenoxyethyl)-9H-purin-2-amine] here?
Answer: not observed

Question: What about the “stability towards oxidative stress” value [8] of the same compound?
Answer: stable for days

Question: Which CC50 [3] does the source give for `FC(F)(F)c1cccc(Nc2nc(NCCOc3ccccc3)nc3[nH]cnc23)c1` [Compound 6i, N [2]-(2-phenoxyethyl)-N [6]-(3-(trifluoromethyl)phenyl)-9H-purine-2,6-diamine] here?
Answer: > 200 µM

Question: What about the “radical scavenging activity (% inhibition of the ABTS absorbance at 734 nm)” value [7] of the same compound?
Answer: not observed

Question: What about the “stability towards oxidative stress” value [8] of the same compound?
Answer: stable for days

Question: What about the “effect on HA expression” value (PR8 H1N1) of the same compound?
Answer: not quite effective

Question: And the “inhibition of viral protein expression” value [11]?
Answer: 20–26% and 28–45%

Question: And the “dpi (days post infection to 80% CPE)” value (DENV; 6i 15 μM)?
Answer: 6 days

Question: And the “dpi (days post infection to 80% CPE)” value (DENV; 6i 30 μM)?
Answer: 7 days

Question: And the “dpi (days post infection to 80% CPE)” value (DENV; 6i 60 μM)?
Answer: 5 days

Question: And the “dpi (days post infection to 80% CPE)” value (DENV; 6i 120 μM)?
Answer: 5 days and 9 days

Question: What about the “dpi (days post infection to 80% CPE)” value (ZIKV [12]; 6i 15 μM) of the same compound?
Answer: 8 days

Question: And the “dpi (days post infection to 80% CPE)” value (ZIKV [12]; 6i 30 μM)?
Answer: 5 days

Question: And the “dpi (days post infection to 80% CPE)” value (ZIKV [12]; 6i 60 μM)?
Answer: 5 days

Question: What about the “dpi (days post infection to 80% CPE)” value (ZIKV [12]; 6i 120 μM) of the same compound?
Answer: 5 days

Question: What about the “expression of NS5 protein” value [10] of the same compound?
Answer: significantly reduced

Question: And the “expression of NS3 protein” value [10]?
Answer: significantly reduced

Question: And the “MCC NS3/NS5 (Manders' colocalization coefficient)” value ([10]; 6i 50 μM, 16 h post infection, untreated control 0.726 ± 0.135)?
Answer: 0.404 ± 0.106

Question: What about the “MCC NS5/NS3 (Manders' colocalization coefficient)” value ([10]; 6i 50 μM, 16 h post infection, untreated control 0.752 ± 0.125) of the same compound?
Answer: 0.397 ± 0.101

Question: And the IC50 [13]?
Answer: 500 to 5300 nM

Question: With `NC(=O)c1ncn([C@@H]2O[C@H](CO)[C@@H](O)[C@H]2O)n1` [Ribavirin, reference compound] as the compound, how does the CC50 [3] read?
Answer: > 200 µM

Reference: publication PMC8255191 (European Journal of Medicinal Chemistry, 2021)
